GSH fluor: compound fluoresces at 488/530 nm on GSH beads; GSH beads flow cytometry, compound fluorescence 488/530 nm; hits give high values; fluorescence (KMESF) at 10 µM; 190,000 tested, 0.25% active; in the data active = fluorescence above about 89;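 note: glutathione beads carrying GST-tagged Bcl family fusion proteins plus one bare bead set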
Avidin bead fluor: compound fluoresces at 488/530 nm on avidin beads | compound fluorescence 488/530 nm, flow cytometry; hits give high values | 220,000 tested, 0.38% active | fluorescence (KMESF) at 10 µM | AID 1775; in the data active = fluorescence above about 47
Arrestin-AP2 inh: inhibitors of human beta-arrestin and AP2 interaction | inhibition, % at 10 µM | FITC-arrestin peptide / GST-AP2 beads, flow cytometry; AP2 beta2 appendage carries R879A mutation | 340,000 tested, 0.31% active | AID 504490;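 active = inhibition above a set limit, near 3 SD of compounds lacking own fluorescence, cut at about 54% in these data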
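System: GST-tagged AP2 beta2-adaptin appendage (R879A) on 4 µm glutathione beads / Reagent: FITC-arrestin peptide, 50 nM / Detection: HyperCyt-sampled flow cytometry, FL1 channel, ex 488/em 535 nm / Timing: 12 min plus 1 h, RT / Buffer or medium: PBS plus Tween 20 (0.05%) and BSA (0.1%)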
Pemphigus Ab inh: inhibitors of pemphigus antibody binding to human desmoglein-3. binding (percent of control), % at 10 µM. DSG3-coupled beads, scFv-anti-DSG3-GFP binding, flow cytometry; hits give low values. 310,000 tested, 0.48% active;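 active = binding more than 3 SD below its plate's average and above zero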;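 note: hits lower antibody fragment binding to DSG3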
Arr AP2 CP1: blocks beta-arrestin peptide binding to human AP2; shares compounds with Arrestin-AP2 inh; GST-AP2 beads, FITC arrestin peptide binding, flow cytometry; GST-fused beta2-adaptin appendage, R879A mutant; inhibition, % at 10 µM; 1,300 tested, 2% active; AID 504908;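 active = inhibition above a set limit, roughly 3 SD of non-fluorescent compound noise, cut at about 38% in these data; inactive = inhibition at or below that limit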;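 note: loss of bead fluorescence from 50 nM FITC arrestin peptide bound to appendage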
Target sequence (P63010 whole entry, looked up, the tested form may be a part, one chain of several): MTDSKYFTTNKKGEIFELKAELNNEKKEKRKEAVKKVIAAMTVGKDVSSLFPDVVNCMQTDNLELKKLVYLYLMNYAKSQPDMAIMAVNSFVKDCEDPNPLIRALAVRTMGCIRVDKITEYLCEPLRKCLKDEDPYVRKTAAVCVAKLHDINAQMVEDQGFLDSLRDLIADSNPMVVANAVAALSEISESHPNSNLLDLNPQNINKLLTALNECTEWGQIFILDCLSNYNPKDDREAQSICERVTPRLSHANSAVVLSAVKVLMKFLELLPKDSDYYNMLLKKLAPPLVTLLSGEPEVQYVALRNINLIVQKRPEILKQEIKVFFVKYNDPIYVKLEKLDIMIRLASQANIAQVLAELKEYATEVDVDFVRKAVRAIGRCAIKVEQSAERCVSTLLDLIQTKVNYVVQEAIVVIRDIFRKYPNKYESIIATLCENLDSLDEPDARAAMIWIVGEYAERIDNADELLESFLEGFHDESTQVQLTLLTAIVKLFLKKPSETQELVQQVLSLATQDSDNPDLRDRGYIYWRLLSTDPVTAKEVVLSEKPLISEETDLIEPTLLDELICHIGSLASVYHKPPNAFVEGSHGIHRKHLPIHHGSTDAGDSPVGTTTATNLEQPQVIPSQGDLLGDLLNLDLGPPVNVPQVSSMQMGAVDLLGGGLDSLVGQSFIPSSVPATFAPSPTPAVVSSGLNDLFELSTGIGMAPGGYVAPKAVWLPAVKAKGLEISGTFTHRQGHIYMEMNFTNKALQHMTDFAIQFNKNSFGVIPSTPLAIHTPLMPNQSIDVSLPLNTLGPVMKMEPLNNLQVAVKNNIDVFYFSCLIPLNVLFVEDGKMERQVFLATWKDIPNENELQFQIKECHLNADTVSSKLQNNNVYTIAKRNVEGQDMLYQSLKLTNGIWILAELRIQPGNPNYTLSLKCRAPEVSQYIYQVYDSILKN
GST GSH counter: counter-screen for beta-arrestin AP2 inhibitors: GST-GSH bead binding. shares compounds with Arrestin-AP2 inh. GST-fluorescein binding to GSH beads, fluorescence. inhibition, % at 10 µM. 1,300 tested, 2% active. AID 588338;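 active = inhibition above 50%, about 3 SD of the inhibition seen with non-fluorescent compounds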;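 note: fluorescein maleimide labelled GST captured on 4 micron glutathione beads; higher means more loss of bead fluorescence from quenching or blocked binding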
Of the large screens only hits and unclear results are named; the others gave an inactive call (follow-up assays come after a bar, where shown). Shown are actives, neighbours in structure and some others; about 1.1% of the full set was active somewhere.

COc1ccccc1C(C#N)c1cccc(Cl)n1 (stereo not given)	none (no result: GSH fluor, Avidin bead fluor)
O=C(c1ccc(-c2ccc([N+](=O)[O-])cc2)o1)N1CCN(S(=O)(=O)c2cccs2)CC1	Arrestin-AP2 inh 65 (no result: GSH fluor, Avidin bead fluor) | Arr AP2 CP1 inactive | GST GSH counter inactive
Cc1cccc(C)c1OCCN1C(=O)NC(C)(c2ccccc2)C1=O (stereo not given)	none
O=C(NNc1cccc(Cl)n1)c1ccccc1CC[N+](=O)[O-]	Arrestin-AP2 inh 55 | Arr AP2 CP1 inactive | GST GSH counter inactive
Cc1ccc(NC(=O)c2ccc(OC(=O)c3ccco3)cc2)cc1	none
Cc1ccc(C)c(NC(=O)CN2C(=O)NC(C)(c3ccc4c(c3)OCCO4)C2=O)c1 (stereo not given)	none (no result: GSH fluor, Avidin bead fluor)
Cc1sc2ncnc(NCc3ccco3)c2c1C	Arrestin-AP2 inh 85 | Arr AP2 CP1 inactive | GST GSH counter inactive
CN(C)c1ccc(C2N3CC4(C)CN2CC(C)(C3)C4O)cc1 (stereo not given)	none
CC(NC(=O)/C=C/c1ccco1)c1nc2ccccc2n1Cc1c(Cl)cccc1Cl (stereo not given)	none
Cc1ccc(CNC(=O)CCS(=O)(=O)c2ccc(C)cc2)cc1	Arrestin-AP2 inh 70 | Arr AP2 CP1 inactive | GST GSH counter inactive
COc1ccc(CCNC(=O)COC(=O)/C=C/c2ccc3c(c2)OCO3)cc1OC	none (no result: GSH fluor, Avidin bead fluor)
COc1ccc(NS(=O)(=O)c2cccc(C(=O)N3CCCC(C)C3)c2)cc1 (stereo not given)	none (no result: GSH fluor, Avidin bead fluor)
COC(=O)[C@@]12CCCN1[C@H](c1ccc(-c3ccc(Cl)c(Cl)c3)c(OC)c1)[C@H]1C(=O)N(C)C(=O)[C@H]12	none (no result: GSH fluor, Avidin bead fluor)
COc1ccc(CN(Cc2cc3cc(OC)c(OC)cc3[nH]c2=O)C(=O)NC2CCCCC2)cc1	none | Arr AP2 CP1 inactive | GST GSH counter inactive
CC1(C)CC2(CCO1)N1CC3(C)CN2CC(C)(C1)C3=O (stereo not given)	Arrestin-AP2 inh 84 (no result: GSH fluor, Avidin bead fluor) | Arr AP2 CP1 inactive | GST GSH counter inactive
O=[N+]([O-])c1ccc(CNc2cccc(Cl)c2)s1	Arrestin-AP2 inh 60 (no result: GSH fluor, Avidin bead fluor) | Arr AP2 CP1 inactive | GST GSH counter inactive
Cc1cc(C)n2[nH]c(=O)c(N=Nc3cccc(Cl)c3)c2n1	Arrestin-AP2 inh 90 | Arr AP2 CP1 inactive | GST GSH counter inactive
COc1ccc(Cl)cc1NC(=O)COC(=O)C1CC(=O)N(Cc2ccccc2)C1 (stereo not given)	Arrestin-AP2 inh 58 (no result: GSH fluor, Avidin bead fluor) | Arr AP2 CP1 inactive | GST GSH counter inactive
Cc1c(Cl)cccc1NC(=O)CNC(=O)c1cn(-c2ccccc2)nc1-c1cccnc1	none (no result: GSH fluor, Avidin bead fluor)
Cc1ccc2nc(SCC(=O)Nc3ccc(Br)cc3)nc(=O)n2c1	Arrestin-AP2 inh 56 (no result: GSH fluor, Avidin bead fluor) | Arr AP2 CP1 inactive | GST GSH counter inactive
C[C@H](NC(=O)c1ccccc1Cl)C(=O)OCC(=O)NNC(=O)c1cccs1	none (no result: GSH fluor, Avidin bead fluor)
COc1ccc(C(=O)NCCS(=O)(=O)NCc2cccnc2)cc1	Pemphigus Ab inh inconclusive (no result: GSH fluor, Avidin bead fluor)
COc1ccc(/C=C(/NC(=O)c2ccc([N+](=O)[O-])cc2)C(=O)NC(C)(C)C)cc1	none
CCOc1ccc(S(=O)(=O)NCCC(=O)NCc2cccnc2)cc1	none (no result: GSH fluor, Avidin bead fluor)
COc1cc(C(=O)NC2CCCCC2)ccc1OCc1ccc(Cl)cc1Cl	Arrestin-AP2 inh 106 | Arr AP2 CP1 inactive | GST GSH counter inactive
COc1ccc(-c2cc(C(F)F)n3ncc(C(=O)Nc4cc(C)on4)c3n2)cc1	Arrestin-AP2 inh 104 | Arr AP2 CP1 inactive | GST GSH counter inactive
CCOc1ccc(C(C)=O)cc1N1C(=O)C2C3C=CC(O3)C2C1=O (stereo not given)	Arrestin-AP2 inh 78 | Arr AP2 CP1 inactive | GST GSH counter inactive
CCOC(=O)c1c(NC(C)=O)sc2c(O)c(CN3CCN(CC)CC3)ccc12	Arrestin-AP2 inh 64 | Arr AP2 CP1 inactive | GST GSH counter inactive
CCOc1ccc2nc(NC(=O)CS(=O)(=O)c3ccccc3)sc2c1	Arrestin-AP2 inh 81 | Arr AP2 CP1 inactive | GST GSH counter inactive
CC(C)(C)SCCNC(=O)CN(c1ccc(F)cc1)S(C)(=O)=O	none
COc1ccc(C2C(C(=O)Nc3cc(OC)c(OC)c(OC)c3)c3ccccc3C(=O)N2C)cc1OC (stereo not given)	none
O=C(Cc1ccccc1[N+](=O)[O-])N1CCN(c2ccccc2F)CC1	Arrestin-AP2 inh 61 | Arr AP2 CP1 inactive | GST GSH counter inactive
COC(=O)C1CN(C(=O)C(C)Oc2cccc(C)c2C)c2ccccc2O1 (stereo not given)	none (no result: GSH fluor, Avidin bead fluor)
CCOc1cc(CNc2ccc(N3CCCC3)cc2)cc(Cl)c1OC	Arrestin-AP2 inh 55 | Arr AP2 CP1 inactive | GST GSH counter inactive
CCOC(=O)c1c(-c2cccs2)csc1NC(=O)COC(=O)c1c(C)noc1C	Arrestin-AP2 inh 55 | Arr AP2 CP1 inactive | GST GSH counter inactive
c1coc(CNC2CCCCC2)c1	none
Cc1c(C(=O)NCc2ccc3c(c2)OCO3)sc2nc(-c3ccc(F)cc3)cn12	none
CSc1ccc(/C=C/C(=O)OCC(=O)N2CCc3ccccc32)cc1	none (no result: GSH fluor, Avidin bead fluor)
Cc1ccc(C(=O)COC(=O)c2c(C)cc(=O)oc2C)cc1[N+](=O)[O-]	none
COc1ccc(-c2oc3cc(O)c(OC)c(O)c3c(=O)c2OC)cc1O	none (no result: GSH fluor, Avidin bead fluor)
CCCCOC(=O)c1ccc(NC(=O)COC(=O)C2CSC3(C)CCC(=O)N23)cc1 (stereo not given)	none (no result: GSH fluor, Avidin bead fluor) | Arr AP2 CP1 inactive | GST GSH counter inactive
Nc1nn(-c2ccccc2)c(N)c1N=Nc1ccccc1F	Arrestin-AP2 inh 56 | Arr AP2 CP1 inactive | GST GSH counter inactive
COCCN1C(=O)c2ccccc2C(C(=O)NCCN(C)C)C1c1ccc(F)cc1 (stereo not given)	none (no result: Pemphigus Ab inh)
CC(C)(C)NC(=O)Cn1c(SCC(N)=O)nc2ccccc21	none (no result: Pemphigus Ab inh)
O=C(CN(Cc1cccs1)S(=O)(=O)c1ccc(S(=O)(=O)N2CCCCC2)cc1)Nc1ccccc1	Arrestin-AP2 inh 102 | Arr AP2 CP1 inactive | GST GSH counter inactive
CCOc1ccc(C(=O)NCC(=O)NNC(=O)C2COc3ccccc3O2)cc1OCC (stereo not given)	Arrestin-AP2 inh 65 (no result: GSH fluor, Avidin bead fluor) | Arr AP2 CP1 inactive | GST GSH counter inactive
Nc1ncc(Br)cc1S(=O)(=O)Nc1ccccc1F	Arrestin-AP2 inh 58 (no result: GSH fluor, Avidin bead fluor, Pemphigus Ab inh) | Arr AP2 CP1 inactive | GST GSH counter inactive
O=C1c2ccccc2NC(c2cnc3ccccc3n2)N1O (stereo not given)	Arrestin-AP2 inh 94 | Arr AP2 CP1 inactive | GST GSH counter inactive
COc1cccc(C(=O)Nc2ccc(NC(=O)c3ccco3)c(Cl)c2)c1	Arrestin-AP2 inh 56 | Arr AP2 CP1 inactive | GST GSH counter inactive
O=C(Cc1ccccc1)Nc1ccc(NC(=O)c2cccs2)c(Cl)c1	none
O=C(NNC(=O)c1cc(Br)c(Br)s1)c1ccncc1	none (no result: GSH fluor, Avidin bead fluor, Pemphigus Ab inh)
O=C(NCc1ccco1)C1CC(=O)N(c2ccc(Cl)cc2)C1 (stereo not given)	Arrestin-AP2 inh 58 | Arr AP2 CP1 inactive | GST GSH counter inactive
Cc1nn(-c2ccccc2)c2c1C(c1ccc(O)c(O)c1)N1C(=N2)C(Nc2ccccc2)=Nc2ccccc21 (stereo not given)	none
Cc1ccc(S(=O)(=O)N(C)CC(=O)NCCCn2ccnc2)cc1	none (no result: GSH fluor, Avidin bead fluor)
